Source: ChEMBL document CHEMBL2176880 (J Med Chem, 2012)

Legend:
[1] = Drug metabolism in mouse liver microsomes at 5 uM after 15 mins; assay type: ADME, Microsome; settings: read-out: Drug metabolism
[2] = Drug metabolism in human liver microsomes at 5 uM after 15 mins; assay type: ADME, Microsome; settings: read-out: Drug metabolism
Method in brief: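 Compound at 5 μM incubated 15 min with human liver microsomes; read-out is % of compound metabolized. Values are the mean of at least two experiments.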

[3] = molecular target: T1, Metabotropic glutamate receptor 2 (Homo sapiens, UniProt Q14416); assay: Positive allosteric modulator activity at human mGlu2R expressed in CHO cells incubated for 30 mins by [35S]GTPgammaS binding assay relative to control; assay type: functional, cell-based
Target sequence in this assay (Q14416 19-872 limits assumed): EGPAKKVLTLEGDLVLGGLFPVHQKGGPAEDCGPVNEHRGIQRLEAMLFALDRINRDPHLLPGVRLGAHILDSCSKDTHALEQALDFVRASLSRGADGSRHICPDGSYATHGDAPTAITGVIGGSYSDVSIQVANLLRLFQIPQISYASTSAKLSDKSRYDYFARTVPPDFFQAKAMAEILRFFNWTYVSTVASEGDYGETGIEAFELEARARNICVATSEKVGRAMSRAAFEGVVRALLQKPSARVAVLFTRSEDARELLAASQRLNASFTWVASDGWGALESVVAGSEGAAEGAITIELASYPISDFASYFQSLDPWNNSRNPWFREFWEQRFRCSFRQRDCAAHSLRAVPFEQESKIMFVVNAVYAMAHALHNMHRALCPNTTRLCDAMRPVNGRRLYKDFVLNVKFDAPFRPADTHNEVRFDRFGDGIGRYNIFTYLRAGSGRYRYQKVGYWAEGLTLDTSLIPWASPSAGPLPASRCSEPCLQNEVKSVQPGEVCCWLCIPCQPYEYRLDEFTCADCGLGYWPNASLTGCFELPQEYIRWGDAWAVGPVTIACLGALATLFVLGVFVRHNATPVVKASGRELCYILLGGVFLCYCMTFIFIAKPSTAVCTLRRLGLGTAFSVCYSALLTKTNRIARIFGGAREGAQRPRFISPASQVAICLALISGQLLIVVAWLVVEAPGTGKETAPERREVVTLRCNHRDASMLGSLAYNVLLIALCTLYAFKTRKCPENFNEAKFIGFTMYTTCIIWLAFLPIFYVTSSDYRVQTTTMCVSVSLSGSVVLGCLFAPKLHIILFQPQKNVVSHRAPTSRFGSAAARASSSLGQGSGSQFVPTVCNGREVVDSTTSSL

[4] = molecular target: T1, Metabotropic glutamate receptor 2; assay: Positive allosteric modulator activity at human mGlu2R expressed in CHO cells incubated for 30 mins by [35S]GTPgammaS binding assay; assay type: functional, cell-based
Target sequence in this assay (Q14416 whole entry): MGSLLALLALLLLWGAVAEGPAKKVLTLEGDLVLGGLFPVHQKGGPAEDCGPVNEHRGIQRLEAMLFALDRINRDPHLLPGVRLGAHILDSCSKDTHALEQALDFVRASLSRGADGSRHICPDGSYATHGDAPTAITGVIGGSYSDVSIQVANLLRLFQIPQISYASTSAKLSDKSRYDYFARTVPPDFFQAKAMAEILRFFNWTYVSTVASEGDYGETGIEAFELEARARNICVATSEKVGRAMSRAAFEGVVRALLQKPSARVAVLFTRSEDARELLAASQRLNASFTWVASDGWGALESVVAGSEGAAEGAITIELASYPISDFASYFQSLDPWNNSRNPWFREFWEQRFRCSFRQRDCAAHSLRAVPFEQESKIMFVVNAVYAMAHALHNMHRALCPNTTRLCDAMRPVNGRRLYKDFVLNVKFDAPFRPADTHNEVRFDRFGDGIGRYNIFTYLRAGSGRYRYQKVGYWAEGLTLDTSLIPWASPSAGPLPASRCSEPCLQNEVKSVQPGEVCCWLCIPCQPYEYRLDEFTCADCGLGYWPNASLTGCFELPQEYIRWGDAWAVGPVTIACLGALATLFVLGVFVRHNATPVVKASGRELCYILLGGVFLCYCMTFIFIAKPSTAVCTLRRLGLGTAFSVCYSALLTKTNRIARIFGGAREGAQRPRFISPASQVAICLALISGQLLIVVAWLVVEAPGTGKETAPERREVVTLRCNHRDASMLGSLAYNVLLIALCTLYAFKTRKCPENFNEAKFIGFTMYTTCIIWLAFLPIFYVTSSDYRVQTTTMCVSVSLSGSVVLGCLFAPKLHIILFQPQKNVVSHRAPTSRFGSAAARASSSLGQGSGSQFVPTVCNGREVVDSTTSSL

[5] = Oral bioavailability in Sprague-Dawley rat at 10 mg/kg; assay type: ADME, organism-based; settings: in vivo
[6] = Cmax in Sprague-Dawley rat at […], iv or 10 mg/kg, po; assay type: ADME, organism-based; settings: in vivo
[7] = AUC (0 to infinity) in Sprague-Dawley rat at 10 mg/kg, po; assay type: ADME, organism-based; design: time infinity, dose 10 mg/kg, route oral; settings: plasma
[8] = Tmax in Sprague-Dawley rat at […], iv or 10 mg/kg, po; assay type: ADME, organism-based; settings: in vivo
[9] = Volume of distribution at steady state in Sprague-Dawley rat at […], iv or 10 mg/kg, po; assay type: ADME, organism-based; settings: in vivo, read-out: Vdss
[10] = Half life in Sprague-Dawley rat at […], iv; assay type: ADME, organism-based; design: dose 2.5 mg/kg, route intravenous; settings: in vivo
[11] = Clearance in Sprague-Dawley rat at […], iv; assay type: ADME, organism-based; design: dose 2.5 mg/kg, route intravenous; settings: in vivo
[12] = Ratio of drug level in brain to plasma in Swiss mouse at 10 mg/kg, sc administered as single dose measured 1 hr post dose; assay type: ADME, organism-based; design: dose 10 mg/kg, route subcutaneous; settings: read-out: BPR
Method in brief: (§1)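 Swiss mice given a single 10 mg/kg sc dose at 1 mg/mL in 20% HP-β-CD + HCl solution, pH 4. Brain and plasma levels taken 1 h post dose. Values are geometric means of at least two runs.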

hERG = hERG (Homo sapiens, UniProt Q12809); assay: Inhibition of human ERG expressed in HEK293 cells at 3 uM by patch clamp assay; assay type: cell-based; settings: HEK293 cells expressing hERG
Method in brief: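 HEK293 cells stably expressing hERG, whole-cell currents recorded by automated patch clamp in extracellular solution (mM: 150 NaCl, 4 KCl, 1 MgCl2, 1.8 CaCl2, 10 HEPES, 5 glucose, pH 7.4). Vehicle (0.1% DMSO) applied for 5 min, then compound at 0.1, 0.3 and 3 μM, each applied twice (n = 3). Effect taken after 5 min as the mean current of three pulses; residual current compared with vehicle.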

[13] = Drug level in Swiss mouse brain at 10 mg/kg, sc administered as single dose measured 1 hr post dose; assay type: ADME, organism-based; design: dose 10 mg/kg, route subcutaneous; settings: read-out: Drug uptake; method in brief: as §1
[14] = Plasma concentration in Swiss mouse at 10 mg/kg, sc administered as single dose measured 1 hr post dose; assay type: ADME, organism-based; design: dose 10 mg/kg, route subcutaneous; method in brief: as §1

Chain of hERG (Q12809 whole entry): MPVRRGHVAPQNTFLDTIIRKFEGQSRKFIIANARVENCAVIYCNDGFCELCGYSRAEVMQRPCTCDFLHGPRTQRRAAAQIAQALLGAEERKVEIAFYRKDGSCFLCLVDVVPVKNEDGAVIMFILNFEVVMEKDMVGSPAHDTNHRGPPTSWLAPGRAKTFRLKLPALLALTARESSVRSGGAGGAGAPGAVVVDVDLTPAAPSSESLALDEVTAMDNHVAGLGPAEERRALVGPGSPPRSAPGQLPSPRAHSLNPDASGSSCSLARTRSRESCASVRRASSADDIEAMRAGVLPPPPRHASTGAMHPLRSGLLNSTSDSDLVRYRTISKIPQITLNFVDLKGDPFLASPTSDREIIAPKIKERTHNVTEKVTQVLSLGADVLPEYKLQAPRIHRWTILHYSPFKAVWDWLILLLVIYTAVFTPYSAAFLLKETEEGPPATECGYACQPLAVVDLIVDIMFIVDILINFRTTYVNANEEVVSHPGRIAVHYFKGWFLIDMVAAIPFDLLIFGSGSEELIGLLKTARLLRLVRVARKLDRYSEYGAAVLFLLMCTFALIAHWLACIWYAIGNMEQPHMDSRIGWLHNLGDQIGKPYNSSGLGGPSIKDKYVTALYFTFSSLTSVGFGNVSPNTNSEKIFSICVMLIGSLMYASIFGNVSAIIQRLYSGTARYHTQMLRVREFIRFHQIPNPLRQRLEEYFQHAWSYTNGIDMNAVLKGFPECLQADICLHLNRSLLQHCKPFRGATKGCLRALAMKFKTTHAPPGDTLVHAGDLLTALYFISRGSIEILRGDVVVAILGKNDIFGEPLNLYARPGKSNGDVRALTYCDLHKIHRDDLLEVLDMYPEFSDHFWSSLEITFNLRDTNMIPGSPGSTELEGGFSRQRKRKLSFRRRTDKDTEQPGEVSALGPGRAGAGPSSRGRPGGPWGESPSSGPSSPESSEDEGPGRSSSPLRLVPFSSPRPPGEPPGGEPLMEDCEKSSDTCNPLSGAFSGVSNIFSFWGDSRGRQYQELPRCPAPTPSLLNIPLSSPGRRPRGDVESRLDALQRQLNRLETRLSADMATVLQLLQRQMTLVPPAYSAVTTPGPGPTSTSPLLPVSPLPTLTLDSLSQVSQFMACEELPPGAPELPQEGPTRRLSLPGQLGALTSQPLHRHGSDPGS

SMILES: N#Cc1c(N2CCC(c3ccccc3)CC2)ccn2c(CN3CCCC3)nnc12
- metabolised at […], 5 µM [1]: 88%
- metabolised at […], 5 µM [2]: 38%
- Emax [3]: 240%
- EC50 [4]: 1.12 µM

SMILES: FC(F)(F)c1c(N2Cc3ccccc3C2)ccn2c(CC3CC3)nnc12
- metabolised at […], 5 µM [1]: 89%
- metabolised at […], 5 µM [2]: 50%
- Emax [3]: 330%
- EC50 [4]: 0.4 µM

SMILES: FC(F)(F)Cc1nnc2c(Cl)c(N3CCC(F)(c4ccccc4)CC3)ccn12
- bioavailability [5]: 63%
- Cmax [6]: 807 ng/mL
- AUC(0-inf) [7]: 5990 ng·h/mL
- Tmax [8]: 1.7 h
- Vd [9]: 1.9 L/kg
- half-life [10]: 2.6 h
- clearance [11]: 18 mL/min/kg
- Kp at 1 h [12]: 1.4
- inhibition at 3 µM (hERG): 42%
- metabolised at […], 5 µM [1]: 25%
- metabolised at […], 5 µM [2]: 39%
- Emax [3]: 310%

SMILES: CCCCc1nnc2c(C(F)(F)F)c(N3CCC(c4ccccc4)CC3)ccn12
- inhibition at 3 µM (hERG): 91%
- metabolised at […], 5 µM [1]: 54%
- metabolised at […], 5 µM [2]: 33%
- Emax [3]: 364%

SMILES: FC(F)(F)c1c(N2CCC(c3ccccc3)C2)ccn2c(CC3CC3)nnc12 (racemic)
- metabolised at […], 5 µM [1]: 72%
- metabolised at […], 5 µM [2]: 38%
- Emax [3]: 175%
- EC50 [4]: 1.23 µM

SMILES: N#Cc1c(N2CCC(c3ccccc3)CC2)ccn2c(CC(F)(F)F)nnc12
- inhibition at 3 µM (hERG): 33%
- metabolised at […], 5 µM [1]: 10%
- metabolised at […], 5 µM [2]: 9%
- Emax [3]: 277%

SMILES: N#Cc1c(N2CCC(c3ccccc3)CC2)ccn2c(CC(F)(F)F)cnc12
- metabolised at […], 5 µM [1]: 41%
- metabolised at […], 5 µM [2]: 24%
- Emax [3]: 259%
- EC50 [4]: 0.125 µM

SMILES: FC(F)(F)C1(c2ccccc2)CCN(c2ccn3c(CC4CC4)nnc3c2Cl)CC1
- bioavailability [5]: 53%
- Cmax [6]: 289 ng/mL
- AUC(0-inf) [7]: 1160 ng·h/mL
- Tmax [8]: 1.3 h
- Vd [9]: 5.1 L/kg
- half-life [10]: 2.1 h
- clearance [11]: 77 mL/min/kg
- Kp at 1 h [12]: 1.6
- inhibition at 3 µM (hERG): 42%
- metabolised at […], 5 µM [1]: 41%
- metabolised at […], 5 µM [2]: 56%
- Emax [3]: 243%

SMILES: COCc1nnc2c(C#N)c(N3CCC(c4ccccc4)CC3)ccn12
- metabolised at […], 5 µM [1]: 31%
- metabolised at […], 5 µM [2]: 12%
- Emax [3]: 196%
- EC50 [4]: 0.468 µM

SMILES: CCc1nnc2c(C#N)c(N3CCC(c4ccccc4)CC3)ccn12
- Kp at 1 h [12]: 0.2
- concentration at 1 h [13]: 135 ng/mL
- concentration at 1 h [14]: 672 ng/mL
- inhibition at 3 µM (hERG): 20%
- metabolised at […], 5 µM [1]: 7%
- metabolised at […], 5 µM [2]: 11%
- Emax [3]: 247%

SMILES: Clc1c(N2CCN(c3ccccc3)CC2)ccn2c(CC3CC3)nnc12
- metabolised at […], 5 µM [1]: 53%
- metabolised at […], 5 µM [2]: 62%
- Emax [3]: 308%
- EC50 [4]: 0.944 µM

SMILES: FC(F)(F)c1c(N2CCC(c3cccnc3)CC2)ccn2c(CC3CC3)nnc12
- metabolised at […], 5 µM [1]: 78%
- metabolised at […], 5 µM [2]: 31%
- Emax [3]: 268%
- EC50 [4]: 0.519 µM

SMILES: CCc1cnc2c(C#N)c(N3CCC(c4ccccc4)CC3)ccn12
- metabolised at […], 5 µM [1]: 82%
- metabolised at […], 5 µM [2]: 74%
- Emax [3]: 225%

SMILES: CCCc1nnc2c(C#N)c(N3CCC(c4ccccc4)CC3)ccn12
- metabolised at […], 5 µM [1]: 40%
- metabolised at […], 5 µM [2]: 25%
- Emax [3]: 272%
- EC50 [4]: 0.299 µM

SMILES: CCc1nnc2c(Cl)c(N3CCC(c4ccccc4)CC3)ccn12
- inhibition at 3 µM (hERG): 43%
- metabolised at […], 5 µM [1]: 39%
- metabolised at […], 5 µM [2]: 57%
- Emax [3]: 262%
- EC50 [4]: 0.386 µM

SMILES: FC(F)(F)c1c(N2CCC(F)(c3ccccc3)CC2)ccn2c(CC3CC3)nnc12
- inhibition at 3 µM (hERG): 84%
- metabolised at […], 5 µM [1]: 13%
- metabolised at […], 5 µM [2]: 18%
- Emax [3]: 292%

SMILES: Clc1c(N2CCC(c3ccccc3)CC2)ccn2c(CC3CC3)nnc12
- Kp at 1 h [12]: 1.4
- concentration at 1 h [13]: 3830 ng/mL
- concentration at 1 h [14]: 2660 ng/mL
- inhibition at 3 µM (hERG): 99%
- metabolised at […], 5 µM [2]: 56%
- Emax [3]: 343%

SMILES: FC(F)(F)c1c(N2CCc3ccccc3C2)ccn2c(CC3CC3)nnc12
- metabolised at […], 5 µM [1]: 86%
- metabolised at […], 5 µM [2]: 52%
- Emax [3]: 278%
- EC50 [4]: 0.149 µM

SMILES: CC(C)(C)c1nnc2c(C#N)c(N3CCC(c4ccccc4)CC3)ccn12
- Emax [3]: 207%
- EC50 [4]: 1.23 µM

SMILES: CCc1nnc2c(C(F)(F)F)c(N3CCC(c4ccccc4)CC3)ccn12
- bioavailability [5]: 35%
- Cmax [6]: 359 ng/mL
- AUC(0-inf) [7]: 1010 ng·h/mL
- Tmax [8]: 0.7 h
- Vd [9]: 1.4 L/kg
- half-life [10]: 1.9 h
- clearance [11]: 53 mL/min/kg
- Kp at 1 h [12]: 1.3
- inhibition at 3 µM (hERG): 36%
- metabolised at […], 5 µM [1]: 42%
- metabolised at […], 5 µM [2]: 29%
- Emax [3]: 334%
- EC50 [4]: 0.116 µM

SMILES: N#Cc1c(N2CCC(c3ccccc3)CC2)ccn2c(CC3CC3)nnc12
- metabolised at […], 5 µM [1]: 25%
- metabolised at […], 5 µM [2]: 6%
- Emax [3]: 278%

SMILES: Fc1ccc(C2CCN(c3ccn4c(CC5CC5)nnc4c3C(F)(F)F)CC2)c(F)c1
- inhibition at 3 µM (hERG): 91%
- metabolised at […], 5 µM [1]: 16%
- metabolised at […], 5 µM [2]: 2%
- Emax [3]: 306%
- EC50 [4]: 0.01 µM

SMILES: CCCc1cnc2c(C#N)c(N3CCC(c4ccccc4)CC3)ccn12
- metabolised at […], 5 µM [1]: 81%
- metabolised at […], 5 µM [2]: 74%
- Emax [3]: 254%

SMILES: FC(F)(F)Cc1nnc2c(Cl)c(N3CCC(c4ccccc4)CC3)ccn12
- Kp at 1 h [12]: 1.8
- concentration at 1 h [13]: 2090 ng/mL
- concentration at 1 h [14]: 1160 ng/mL
- inhibition at 3 µM (hERG): 71%
- metabolised at […], 5 µM [1]: 8%
- metabolised at […], 5 µM [2]: 13%
- Emax [3]: 300%
- EC50 [4]: 0.055 µM
